Key:
Plasmodium falciparum = experiment: Antimalarial activity against Plasmodium falciparum 3D7 incubated for 72 hrs by LDH assay; format: functional, organism-based; settings: 3D7, 72 h
Outline: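 Asexual blood-stage P. falciparum 3D7 parasites were cultured with compound for 72 h, and viability was read by lactate dehydrogenase (LDH) activity.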

HepG2 = experiment: Cytotoxicity against human HePG2 cells assessed as growth inhibition after 48 hrs by Cell Titer-Glo assay; format: cell-based; settings: HepG2, 48 h

`CCN(CC)C(=O)C(C)N1CCN(S(=O)(=O)c2ccc(C(C)(C)C)cc2)CC1` (centres undefined) gave an EC50 (Plasmodium falciparum) of 1.8 µM and an EC50 (HepG2) greater than 40 µM.
In the case of `COc1ccc(S(=O)(=O)N2CCN(C(C)C(=O)N3CCCC3)CC2)cc1` (centres undefined), the EC50 (Plasmodium falciparum) is reported as greater than 10 µM.
Compound `CC(C(=O)N(C)CCc1ccccc1)N1CCN(S(=O)(=O)c2ccc(C(C)(C)C)cc2)CC1` (centres undefined) has an EC50 (Plasmodium falciparum) of 2.1 µM and an EC50 (HepG2) of 17 µM.
With `CN(C(=O)N1CCCC1)C1CCN(S(=O)(=O)c2ccc(C(C)(C)C)cc2)CC1` the EC50 (Plasmodium falciparum) was greater than 10 µM.
`CC(C(=O)N1CCCC1)N1CCN(S(=O)(=O)c2ccc(C(C)(C)C)cc2)C(C)(C)C1` (centres undefined) showed an EC50 (Plasmodium falciparum) of 1.6 µM and an EC50 (HepG2) greater than 40 µM.
For `CCC(C)c1ccc(S(=O)(=O)N2CCN(C(C)C(=O)N3CCCC3)CC2)cc1` (centres undefined), the EC50 (Plasmodium falciparum) was 9.1 µM and the EC50 (HepG2) was greater than 40 µM.
In the case of `CC(C(=O)N1CCCC1)N1C[C@@H]2C[C@H]1CN2S(=O)(=O)c1ccc(C(C)(C)C)cc1` (mixture of isomers), the EC50 (Plasmodium falciparum) is reported as greater than 10 µM and the EC50 (HepG2) is reported as greater than 40 µM.
Work on `CC(C(=O)N1C2CCCC1CC2)N1CCN(S(=O)(=O)c2ccc(C(C)(C)C)cc2)CC1` (centres undefined) yielded an EC50 (Plasmodium falciparum) of 0.92 µM and an EC50 (HepG2) greater than 40 µM.
`C[C@H](C(=O)N1CCCCC1)N1CCN(S(=O)(=O)c2ccc(C(C)(C)C)cc2)CC1` gave an EC50 (Plasmodium falciparum) of 6.9 µM and an EC50 (HepG2) greater than 40 µM.
`CC(C(=O)N(C)Cc1ccccc1)N1CCN(S(=O)(=O)c2ccc(C(C)(C)C)cc2)CC1` (centres undefined) was tested, and the EC50 (Plasmodium falciparum) was 1.2 µM and the EC50 (HepG2) was greater than 40 µM.
Compound `Cc1ccc(S(=O)(=O)N2CCN(C(C)C(=O)N3CCCC3)CC2)cc1` (centres undefined) has an EC50 (Plasmodium falciparum) greater than 10 µM.
Compound `CC(C(=O)N1CCCC1)N1CCN(S(=O)(=O)c2ccc(C(C)(C)CO)cc2)CC1` (centres undefined) has an EC50 (Plasmodium falciparum) greater than 10 µM and an EC50 (HepG2) greater than 40 µM.
`CC(C(=O)N1CCCC1)N1CCN(S(=O)(=O)c2ccc(C3CC3)cc2)CC1` (centres undefined) was tested, and the EC50 (Plasmodium falciparum) was greater than 10 µM.
For `CC(C(=O)N1CCCC1)N1CC2(C1)CN(S(=O)(=O)c1ccc(C(C)(C)C)cc1)C2` (centres undefined), the EC50 (Plasmodium falciparum) was greater than 10 µM.
Compound `CC(C(=O)N1Cc2ccccc2C1)N1CCN(S(=O)(=O)c2ccc(C(C)(C)C)cc2)CC1` (centres undefined) has an EC50 (Plasmodium falciparum) of 1 µM and an EC50 (HepG2) greater than 40 µM.
Compound `CC(C(=O)N1CCCC1)N1CCN(S(=O)(=O)c2ccc(OC(F)(F)F)cc2)CC1` (centres undefined) has an EC50 (Plasmodium falciparum) greater than 10 µM.
Work on `CC(C)c1ccc(S(=O)(=O)N2CCN(C(C)C(=O)N3CCCC3)CC2)cc1` (centres undefined) yielded an EC50 (Plasmodium falciparum) greater than 10 µM and an EC50 (HepG2) greater than 40 µM.
For `CC(C(=O)N1CCC2(CC1)CC2)N1CCN(S(=O)(=O)c2ccc(C(C)(C)C)cc2)CC1` (centres undefined), the EC50 (Plasmodium falciparum) was 0.3 µM and the EC50 (HepG2) was greater than 40 µM.
With `CC(C(=O)N1CCN(C)CC1)N1CCN(S(=O)(=O)c2ccc(C(C)(C)C)cc2)CC1` (centres undefined) the EC50 (Plasmodium falciparum) was 6.1 µM and the EC50 (HepG2) was greater than 40 µM.
In the case of `CC(C(=O)N1CCCC1)N1C[C@@H]2CN(S(=O)(=O)c3ccc(C(C)(C)C)cc3)C[C@@H]2C1` (some centres undefined), the EC50 (Plasmodium falciparum) is reported as 4.3 µM and the EC50 (HepG2) is reported as greater than 40 µM.
With `C[C@H](C(=O)N1CCCC1)N1CCN(S(=O)(=O)c2ccc(C(C)(C)C)cc2)CC1` the EC50 (Plasmodium falciparum) was greater than 11 µM and the EC50 (HepG2) was greater than 40 µM.
In the case of `CC(C(=O)N1CCNCC1)N1CCN(S(=O)(=O)c2ccc(C(C)(C)C)cc2)CC1` (centres undefined), the EC50 (Plasmodium falciparum) is reported as greater than 10 µM.
`CC(C(=O)N1CCc2ccccc2C1C)N1CCN(S(=O)(=O)c2ccc(C(C)(C)C)cc2)CC1` (centres undefined) gave an EC50 (Plasmodium falciparum) of 1.2 µM and an EC50 (HepG2) of 28 µM.
Work on `CC(C(=O)N1CCCC1)N1CCN(S(=O)(=O)c2ccc(C(C)(C)C)cc2)[C@@H](C)C1` (some centres undefined) yielded an EC50 (Plasmodium falciparum) of 1.9 µM and an EC50 (HepG2) greater than 40 µM.
For `CC(C(=O)N1CCCC1)N1CCCN(S(=O)(=O)c2ccc(C(C)(C)C)cc2)CC1` (centres undefined), the EC50 (Plasmodium falciparum) was 6.3 µM and the EC50 (HepG2) was greater than 40 µM.
In the case of `CC(C(=O)N1CC2CC2C1)N1CCN(S(=O)(=O)c2ccc(C(C)(C)C)cc2)CC1` (centres undefined), the EC50 (Plasmodium falciparum) is reported as 0.33 µM and the EC50 (HepG2) is reported as greater than 40 µM.
Compound `CC(C(=O)N1CCCC1)N1CCN(S(=O)(=O)c2ccc(C3CCCC3)cc2)CC1` (centres undefined) has an EC50 (Plasmodium falciparum) greater than 10 µM.
Compound `CCCC(C(=O)N1CCCC1)N1CCN(S(=O)(=O)c2ccc(C(C)(C)C)cc2)CC1` (centres undefined) has an EC50 (Plasmodium falciparum) greater than 10 µM.
With `CC(C(=O)N1CCC(C)(C)CC1)N1CCN(S(=O)(=O)c2ccc(C(C)(C)C)cc2)CC1` (centres undefined) the EC50 (Plasmodium falciparum) was 4.3 µM and the EC50 (HepG2) was greater than 40 µM.
`CC(C)(C)c1ccc(S(=O)(=O)N2CCN(C(Cc3ccccc3)C(=O)N3CCCC3)CC2)cc1` (centres undefined) showed an EC50 (Plasmodium falciparum) greater than 10 µM.
For `CC(C(=O)N1CCc2cccnc2C1)N1CCN(S(=O)(=O)c2ccc(C(C)(C)C)cc2)CC1` (centres undefined), the EC50 (Plasmodium falciparum) was 1.9 µM and the EC50 (HepG2) was greater than 40 µM.
For `CC(C(=O)N1CCCC1)N1CCN(S(=O)(=O)c2ccccc2)CC1` (centres undefined), the EC50 (Plasmodium falciparum) was greater than 10 µM.
`CC(C(=O)N1CCCc2ccccc21)N1CCN(S(=O)(=O)c2ccc(C(C)(C)C)cc2)CC1` (centres undefined) gave an EC50 (Plasmodium falciparum) of 1.9 µM and an EC50 (HepG2) greater than 40 µM.
`CC(C(=O)N1CCc2ccccc2C1)N1CCN(S(=O)(=O)c2ccc(C(C)(C)C)cc2)CC1` (centres undefined) showed an EC50 (Plasmodium falciparum) of 0.99 µM and an EC50 (HepG2) of 29 µM.
`CC(C(=O)N1CCCC1)N1CCN(S(=O)(=O)c2ccc(C(C)(C)C)cc2)[C@H](C)C1` (some centres undefined) showed an EC50 (Plasmodium falciparum) greater than 10 µM.
Work on `CC(C)(C)c1ccc(S(=O)(=O)N2CCN(CC(=O)N3CCCC3)CC2)cc1` yielded an EC50 (Plasmodium falciparum) greater than 10 µM.
`CCC1(CC)c2ccccc2CCN1C(=O)C(C)N1CCN(S(=O)(=O)c2ccc(C(C)(C)C)cc2)CC1` (centres undefined) showed an EC50 (Plasmodium falciparum) of 1.2 µM and an EC50 (HepG2) greater than 40 µM.
In the case of `CCNC(=O)C(C)N1CCN(S(=O)(=O)c2ccc(C(C)(C)C)cc2)CC1` (centres undefined), the EC50 (Plasmodium falciparum) is reported as greater than 10 µM.
In the case of `CCC(C(=O)N1CCCC1)N1CCN(S(=O)(=O)c2ccc(C(C)(C)C)cc2)CC1` (centres undefined), the EC50 (Plasmodium falciparum) is reported as 1.9 µM and the EC50 (HepG2) is reported as greater than 40 µM.
`CC(C(=O)N1CCCC1)N1CCN(S(=O)(=O)c2ccc(C3(C(F)(F)F)CC3)cc2)CC1` (centres undefined) gave an EC50 (Plasmodium falciparum) greater than 10 µM.
Work on `CC(C(=O)N1CCCC1)N1CCN(S(=O)(=O)c2cccc(C(C)(C)C)c2)CC1` (centres undefined) yielded an EC50 (Plasmodium falciparum) of 8.4 µM and an EC50 (HepG2) greater than 40 µM.
`CC(C(=O)N1CCC(F)(F)CC1)N1CCN(S(=O)(=O)c2ccc(C(C)(C)C)cc2)CC1` (centres undefined) showed an EC50 (Plasmodium falciparum) of 0.38 µM and an EC50 (HepG2) greater than 40 µM.
`CC(C(=O)N1CCCC1)N1CCN(S(=O)(=O)c2ccc(C(C)(C)C)cc2)CC1=O` (centres undefined) gave an EC50 (Plasmodium falciparum) greater than 10 µM.
For `CC1CCN(C(=O)C(C)N2CCN(S(=O)(=O)c3ccc(C(C)(C)C)cc3)CC2)CC1` (centres undefined), the EC50 (Plasmodium falciparum) was 1.3 µM and the EC50 (HepG2) was greater than 40 µM.
`CC(C(=O)N1CCCC1)N1CCN(S(=O)(=O)c2ccc(-c3ccccc3)cc2)CC1` (centres undefined) gave an EC50 (Plasmodium falciparum) greater than 10 µM.
In the case of `CC(C(=O)N1CCc2ncccc2C1)N1CCN(S(=O)(=O)c2ccc(C(C)(C)C)cc2)CC1` (centres undefined), the EC50 (Plasmodium falciparum) is reported as 2.6 µM and the EC50 (HepG2) is reported as greater than 40 µM.
With `CC(C)(C)c1ccc(S(=O)(=O)N2CCN(C(C(=O)N3CCCC3)c3ccccc3)CC2)cc1` (centres undefined) the EC50 (Plasmodium falciparum) was 5.1 µM and the EC50 (HepG2) was greater than 40 µM.
For `CC(C(=O)N1CCc2ccccc2C12CCCCC2)N1CCN(S(=O)(=O)c2ccc(C(C)(C)C)cc2)CC1` (centres undefined), the EC50 (Plasmodium falciparum) was 2.9 µM and the EC50 (HepG2) was greater than 40 µM.
In the case of `CC(=O)c1ccc(S(=O)(=O)N2CCN(C(C)C(=O)N3CCCC3)CC2)cc1` (centres undefined), the EC50 (Plasmodium falciparum) is reported as greater than 10 µM.
Compound `CC(C(=O)N1CCOCC1)N1CCN(S(=O)(=O)c2ccc(C(C)(C)C)cc2)CC1` (centres undefined) has an EC50 (Plasmodium falciparum) of 4.4 µM and an EC50 (HepG2) greater than 40 µM.
With `CC(C(=O)N1CCCC1)N1CCN(S(=O)(=O)c2ccc(Br)cc2)CC1` (centres undefined) the EC50 (Plasmodium falciparum) was greater than 10 µM.
Work on `CC(C(=O)N(C)c1ccccc1)N1CCN(S(=O)(=O)c2ccc(C(C)(C)C)cc2)CC1` (centres undefined) yielded an EC50 (Plasmodium falciparum) greater than 10 µM.
In the case of `CC(C)(C)c1ccc(S(=O)(=O)N2CCN(C(C)(C)C(=O)N3CCCC3)CC2)cc1`, the EC50 (Plasmodium falciparum) is reported as 7.5 µM and the EC50 (HepG2) is reported as greater than 40 µM.
`CC(C(=O)N1CCCC1)N1CCN(S(=O)(=O)c2ccc(S(F)(F)(F)(F)F)cc2)CC1` (centres undefined) showed an EC50 (Plasmodium falciparum) greater than 10 µM.
With `CC(C(=O)N1CCCC1)N1CCN(S(=O)(=O)c2ccc([Si](C)(C)C)cc2)CC1` (centres undefined) the EC50 (Plasmodium falciparum) was 1.3 µM and the EC50 (HepG2) was greater than 40 µM.
Compound `CC(C(=O)N1CCCC1)N1CCN(S(=O)(=O)c2ccc(C(F)(F)F)cc2)CC1` (centres undefined) has an EC50 (Plasmodium falciparum) greater than 10 µM.
`CC(C(=O)N1CCc2ccccc2C12CCCC2)N1CCN(S(=O)(=O)c2ccc(C(C)(C)C)cc2)CC1` (centres undefined) was tested, and the EC50 (Plasmodium falciparum) was 0.81 µM and the EC50 (HepG2) was greater than 40 µM.
`CC(C)C(C(=O)N1CCCC1)N1CCN(S(=O)(=O)c2ccc(C(C)(C)C)cc2)CC1` (centres undefined) gave an EC50 (Plasmodium falciparum) greater than 10 µM.
`CC(C(=O)N1CCCC1)N1CCN(S(=O)(=O)c2ccc(CC(F)(F)F)cc2)CC1` (centres undefined) gave an EC50 (Plasmodium falciparum) greater than 10 µM.
